# Where two headings read alike, the source gives them in different places. Marks after values point to notes of the source that are not given here.
# T1: human UDP-α-D-glucose-6-dehydrogenase (hUGDH) (Homo sapiens, UniProt O60701)
# T1 sequence (O60701 1-464 limits assumed): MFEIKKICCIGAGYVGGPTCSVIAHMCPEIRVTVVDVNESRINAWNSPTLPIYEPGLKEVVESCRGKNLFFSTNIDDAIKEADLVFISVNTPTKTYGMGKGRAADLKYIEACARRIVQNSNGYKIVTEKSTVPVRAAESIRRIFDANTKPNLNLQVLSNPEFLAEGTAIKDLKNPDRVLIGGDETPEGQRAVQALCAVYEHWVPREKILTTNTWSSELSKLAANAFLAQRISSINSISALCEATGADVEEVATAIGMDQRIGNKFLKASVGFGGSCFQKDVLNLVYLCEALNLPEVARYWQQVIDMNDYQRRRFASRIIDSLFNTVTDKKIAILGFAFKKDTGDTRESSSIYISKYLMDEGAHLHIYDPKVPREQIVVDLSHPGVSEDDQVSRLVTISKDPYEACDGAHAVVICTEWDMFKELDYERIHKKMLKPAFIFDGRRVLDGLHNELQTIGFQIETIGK
# Columns and labels:
# [1] = test system: human UDP-α-D-glucose-6-dehydrogenase (hUGDH); assay: Stopped-flow analysis of hUGDH hysteresis; assay type: biochemical; settings: hUGDHFL versus hUGDHΔID, pre-steady state progress curves
# In short: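 Stopped-flow, 25 °C. 500 nM full-length or tail-deleted enzyme in 50 mM HEPES pH 7.5, 50 mM NaCl, 5 mM EDTA was mixed 1:1 with buffer holding substrate and cofactor, giving 250 nM enzyme with both saturating. NADH absorbance at 340 nm was taken every 10–15 ms. Curves were fit to Frieden's equation for lag length; mean and s.d. from ≥ 6 curves.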
# [2] = test system: human UDP-α-D-glucose-6-dehydrogenase (hUGDH); assay type: biochemical; settings: for Kcat: UDP-Glc saturation curves, global fit ± standard error
# In short: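 100 nM hexamer (500 nM dimer constructs) in 50 mM HEPES pH 7.5, 50 mM NaCl, 5 mM EDTA, 25 °C, saturating NAD+, varied UDP-Glc and UDP-Xyl. NADH was read at 340 nm. Frieden fits of early progress curves gave vss.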
# [3] = test system: human UDP-α-D-glucose-6-dehydrogenase (hUGDH); assay: Steady state kinetics: NAD+ substrate saturation curves; assay type: biochemical
# In short: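 Separate 5-min, 25 °C pre-incubations of enzyme and substrate, then mixing. Enzyme was 100 nM hexameric hUGDH in 50 mM HEPES pH 7.5, 50 mM NaCl, 5 mM EDTA, with saturating UDP-Glc and varied NAD+. NADH was followed continuously at 340 nm (6220 M−1cm−1). Progress curves before 10% substrate depletion were fit to Frieden's equation for vss. Saturation curves were fit to the sigmoidal rate equation; n ≥ 10 data points.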
# [4] = biological target: T1, human UDP-α-D-glucose-6-dehydrogenase (hUGDH); assay: Transient state kinetics of UDP-Xyl binding; settings: hUGDHFL versus hUGDHΔID
# In short: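 Stopped-flow intrinsic tryptophan fluorescence at 25 °C (dead time ~1.2 ms): 500 nM enzyme (syringe) mixed with varied UDP-Xyl, excitation 290 nm, emission cutoff filter below 320 nm. Traces were averaged over ≥ 4 replicates per concentration and inner-filter corrected. Six concentrations were globally fit by numerical simulation to a binding-plus-two-isomerization model, selected by confidence contour analysis. Binding free energy used a mM standard state.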
# [5] = Thermodynamic shift assay; assay type: physicochemical; settings: thermal denaturation, hUGDHFL-dimer versus hUGDHΔID-dimer (Fig. 3d)
# In short: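 Dimeric constructs at 0.1 mg/mL with 5X SYPRO Orange in 50 mM HEPES pH 7.5, 50 mM NaCl, 5 mM EDTA were spun and equilibrated 20 min. Fluorescence (excitation 470–505 nm, emission 540–570 nm) was recorded every 30 s while heating from 25 to 80 °C at […] in a qPCR instrument. Buffer-control baselines were subtracted; N ≥ 3.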
slowing of the rate of activation hysteresis (E* to E) by the ID-tail [1],Hill (h) ([3]; NAD+ saturation (Equation 6)),enhancement of the initial UDP-Xyl binding step by the ID-tail [4],gain in affinity of the initial UDP-Xyl binding step [4],"ΔΔG, change in UDP-Xyl binding free energy ([2]; relative to the hUGDHΔID-A136M)",Molecule,Kcat [2],Kcat ([3]; NAD+ saturation curves),"K0.5 (NAD^+) ([3]; NAD+ saturation, sigmoidal rate equation (Equation 6), hexameric enzyme)",destabilization by the ID-tail [5]
39%,0.8 ± 0.1,4.4 fold,-0.9 kcal/mol,–,"FL: full-length human UDP-α-D-glucose-6-dehydrogenase with the native 30-residue ID-tail (residues 465–494) (protein, UniProt O60701 1-494, looked up, full-length) MFEIKKICCIGAGYVGGPTCSVIAHMCPEIRVTVVDVNESRINAWNSPTLPIYEPGLKEVVESCRGKNLFFSTNIDDAIKEADLVFISVNTPTKTYGMGKGRAADLKYIEACARRIVQNSNGYKIVTEKSTVPVRAAESIRRIFDANTKPNLNLQVLSNPEFLAEGTAIKDLKNPDRVLIGGDETPEGQRAVQALCAVYEHWVPREKILTTNTWSSELSKLAANAFLAQRISSINSISALCEATGADVEEVATAIGMDQRIGNKFLKASVGFGGSCFQKDVLNLVYLCEALNLPEVARYWQQVIDMNDYQRRRFASRIIDSLFNTVTDKKIAILGFAFKKDTGDTRESSSIYISKYLMDEGAHLHIYDPKVPREQIVVDLSHPGVSEDDQVSRLVTISKDPYEACDGAHAVVICTEWDMFKELDYERIHKKMLKPAFIFDGRRVLDGLHNELQTIGFQIETIGKKVSSKRIPYAPSGEIPKFSLQDPPNKKPKV",0.8 ± 0.01 s⁻¹,0.9 ± 0.08 S^-1,0.8 ± 0.20 mM,–
–,–,–,–,0.03^g kcal•mol^-1,"FL-A136M: full-length hUGDH with the allostery quenching A136M substitution (protein, UniProt O60701 1-494, looked up, variant A136M, full-length) MFEIKKICCIGAGYVGGPTCSVIAHMCPEIRVTVVDVNESRINAWNSPTLPIYEPGLKEVVESCRGKNLFFSTNIDDAIKEADLVFISVNTPTKTYGMGKGRAADLKYIEACARRIVQNSNGYKIVTEKSTVPVRMAESIRRIFDANTKPNLNLQVLSNPEFLAEGTAIKDLKNPDRVLIGGDETPEGQRAVQALCAVYEHWVPREKILTTNTWSSELSKLAANAFLAQRISSINSISALCEATGADVEEVATAIGMDQRIGNKFLKASVGFGGSCFQKDVLNLVYLCEALNLPEVARYWQQVIDMNDYQRRRFASRIIDSLFNTVTDKKIAILGFAFKKDTGDTRESSSIYISKYLMDEGAHLHIYDPKVPREQIVVDLSHPGVSEDDQVSRLVTISKDPYEACDGAHAVVICTEWDMFKELDYERIHKKMLKPAFIFDGRRVLDGLHNELQTIGFQIETIGKKVSSKRIPYAPSGEIPKFSLQDPPNKKPKV",0.7 ± 0.01 s⁻¹,–,–,–
–,–,–,–,–,"hUGDH: human UDP-α-D-glucose-6-dehydrogenase, named without a construct (protein, UniProt O60701 1-494, looked up) UDP-glucose 6-dehydrogenase: MFEIKKICCIGAGYVGGPTCSVIAHMCPEIRVTVVDVNESRINAWNSPTLPIYEPGLKEVVESCRGKNLFFSTNIDDAIKEADLVFISVNTPTKTYGMGKGRAADLKYIEACARRIVQNSNGYKIVTEKSTVPVRAAESIRRIFDANTKPNLNLQVLSNPEFLAEGTAIKDLKNPDRVLIGGDETPEGQRAVQALCAVYEHWVPREKILTTNTWSSELSKLAANAFLAQRISSINSISALCEATGADVEEVATAIGMDQRIGNKFLKASVGFGGSCFQKDVLNLVYLCEALNLPEVARYWQQVIDMNDYQRRRFASRIIDSLFNTVTDKKIAILGFAFKKDTGDTRESSSIYISKYLMDEGAHLHIYDPKVPREQIVVDLSHPGVSEDDQVSRLVTISKDPYEACDGAHAVVICTEWDMFKELDYERIHKKMLKPAFIFDGRRVLDGLHNELQTIGFQIETIGKKVSSKRIPYAPSGEIPKFSLQDPPNKKPKV",–,–,–,3.5 °C

# — paper PMC6415545 (Nature, 2018)
